In ChEMBL document CHEMBL2034823, “Synthesis and antiviral activity of certain second generation methylenecyclopropane nucleosides” (Bioorg Med Chem, 2012):

Columns and labels:
Human alphaherpesvirus 1 = assay: Antiviral activity against HSV-1 infected in human HFF cells assessed as reduction in cytopathic effect after 3 days by crystal violet staining; format: functional, organism-based; conditions: Human alphaherpesvirus 1, HFF, 72 h
Summary of the method: (§1)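 Compound diluted over HFF monolayers, then HSV-1 (E-377) or HSV-2 (MS) added at MOI about 0.01 PFU/cell. Held 3 days in humidified 5% CO2. Stained 4 h with 0.1% crystal violet in formalin, rinsed, dried 24 h, and absorbance read at 595 nm. EC50 is 50% CPE reduction. Duplicate wells.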

[1] = Antiviral activity against HHV-6A infected in human HSB2 cells assessed as reduction in viral DNA after 7 days by hybridization assay; format: functional, cell-based, Human herpesvirus 6A; conditions: Human betaherpesvirus 6A, HSB2, 168 h
Summary of the method: (§2)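 Compound serially diluted in medium. Uninfected HSB-2 cells were infected with HHV-6A (GS)-infected HSB-2 cells, and Molt-3 cells with HHV-6B (Z29)-infected Molt-3 cells. Incubation 7 days at 37 °C. Lysis in 4.5 M NaCl/1.2 M NaOH, then transfer to nylon membrane. Viral DNA quantified by digoxigenin-probe hybridization and EC50 calculated. Duplicate wells.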

Human gammaherpesvirus 4 = assay: Antiviral activity against EBV Akata infected in human Akata cells assessed as reduction in viral DNA after 72 hrs by hybridization assay; format: functional, organism-based; conditions: human gammaherpesvirus 4, Akata
Summary of the method: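 Akata cells kept in RPMI 1640 with 10% FBS, L-glutamine, penicillin and gentamicin. Latent infection was switched to productive by adding goat anti-human IgG, and cells were seeded into compound dilutions made in growth medium. After 72 h the DNA was denatured and blotted onto nylon membrane. Viral DNA was measured with a digoxigenin-labeled probe plus anti-hapten antibody. EC50 is the concentration halving viral DNA. Duplicate wells.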

[2] = Cytotoxicity against human HSB2 cells after 7 days by Cell-Titer Glo assay; format: cell-based, CCRF-HSB-2
Summary of the method: (§3)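 Uninfected Akata, BCBL1, HSB-2 or MOLT-3 cells incubated with compound for seven days under the matching antiviral-assay conditions. CellTiter-Glo added and luminescence read. CC50 is the concentration reducing cell number by 50%.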

[3] = Cytotoxicity against human BCBL1 cells after 7 days by Cell-Titer Glo assay; format: cell-based; summary of the method: as §3
[4] = Antiviral activity against HHV-6B infected in human Molt3 cells assessed as reduction in viral DNA after 7 days by hybridization assay; format: functional, cell-based, Human herpesvirus 6B; conditions: Human betaherpesvirus 6B, MOLT-3, 168 h; summary of the method: as §2
Human betaherpesvirus 5 = assay: Antiviral activity against HCMV infected in human HFF cells assessed as reduction in cytopathic effect after 8 days by plaque reduction assay; format: functional, organism-based; conditions: Human betaherpesvirus 5, HFF, 192 h
Summary of the method: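 HFF monolayers seeded 2 days ahead and infected with AD169 at about 30 plaques per well, with 1 h adsorption. Compound was then added in MEM with 2% FBS, L-glutamine, penicillin, gentamycin and pooled human gamma globulin. After 8 days, neutral red stain and plaque counts by stereomicroscope. EC50 interpolated. Duplicate wells.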

Human alphaherpesvirus 3 = assay: Antiviral activity against VZV infected in human HFF cells assessed as reduction in cytopathic effect after 7 days by crystal violet staining; format: functional, organism-based; conditions: Human alphaherpesvirus 3, HFF, 168 h
[5] = Cytotoxicity against human MOLT3 cells after 7 days by Cell-Titer Glo assay; format: cell-based, MOLT-3; summary of the method: as §3
Human alphaherpesvirus 2 = assay: Antiviral activity against HSV-2 infected in human HFF cells assessed as reduction in cytopathic effect after 3 days by crystal violet staining; format: functional, organism-based; conditions: Human alphaherpesvirus 2, HFF, 72 h; summary of the method: as §1
[6] = Cytotoxicity against human Akata cells after 7 days by Cell-Titer Glo assay; format: cell-based; summary of the method: as §3
[7] = Cytotoxicity against human HFF cells after 3 to 8 days by crystal voilet staining; format: cell-based
Summary of the method: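 Uninfected HFF cells exposed to the same concentrations as in the CPE assays (3 days for HSV, 7 for VZV, […]). Stained with crystal violet. CC50 is the concentration reducing cell number by 50%. Duplicate wells.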

Human gammaherpesvirus 8 = assay: Antiviral activity against HHV-8 infected in human BCBL1 cells assessed as reduction in viral DNA after 7 days by qPCR analysis; format: functional, organism-based; conditions: Human gammaherpesvirus 8, BCBL1, 168 h
Summary of the method: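 BCBL1 cells kept in RPMI 1640 with 10% FBS, penicillin, gentamycin and L-glutamine. Lytic infection induced with phorbol 12-myristate 13-acetate, then cells added to triplicate compound dilutions. Incubation 7 days at 37 °C in humidified CO2. EC50 is the concentration halving viral DNA accumulation.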

CCCCNc1nc(N)nc2c1ncn2/C=C1/CC1(CO)CO
IC50 (Human alphaherpesvirus 1): > 300 µM
IC50 [1]: > 20 µM
IC50 (Human gammaherpesvirus 4): > 24 µM
CC50 at 168 h [2]: > 20 µM
CC50 at 168 h [3]: > 20 µM
IC50 [4]: > 20 µM
IC50 (Human betaherpesvirus 5): > 60 µM
IC50 (Human alphaherpesvirus 3): > 300 µM
CC50 at 168 h [5]: > 20 µM
IC50 (Human alphaherpesvirus 2): > 300 µM
CC50 at 168 h [6]: > 24 µM
CC50 [7]: > 300 µM
IC50 (Human gammaherpesvirus 8): > 20 µM

CCCCSc1nc(N)nc2c1ncn2/C=C1/CC1(CO)CO
IC50 (Human alphaherpesvirus 1): > 300 µM
IC50 [1]: 75 µM
IC50 (Human gammaherpesvirus 4): 2.5 µM
CC50 at 168 h [2]: 89 µM
CC50 at 168 h [3]: > 20 µM
IC50 [4]: 7 µM
IC50 (Human betaherpesvirus 5): > 50 µM
IC50 (Human alphaherpesvirus 3): > 300 µM
CC50 at 168 h [5]: > 20 µM
IC50 (Human alphaherpesvirus 2): > 300 µM
CC50 at 168 h [6]: > 20 µM
CC50 [7]: > 300 µM
IC50 (Human gammaherpesvirus 8): > 20 µM

C=CCOc1nc(N)nc2c1ncn2/C=C1/CC1(CO)CO
IC50 (Human alphaherpesvirus 1): > 300 µM
IC50 [1]: > 20 µM
IC50 (Human gammaherpesvirus 4): 11 µM
CC50 at 168 h [2]: > 20 µM
CC50 at 168 h [3]: > 20 µM
IC50 [4]: 11.4 µM
IC50 (Human betaherpesvirus 5): 1.1 µM
IC50 (Human alphaherpesvirus 3): > 300 µM
CC50 at 168 h [5]: > 20 µM
IC50 (Human alphaherpesvirus 2): > 300 µM
CC50 at 168 h [6]: > 20 µM
CC50 [7]: > 300 µM
IC50 (Human gammaherpesvirus 8): 17 µM

CCCCCCSc1nc(N)nc2c1ncn2/C=C1/CC1(CO)CO
IC50 (Human alphaherpesvirus 1): > 300 µM
IC50 [1]: > 20 µM
IC50 (Human gammaherpesvirus 4): 7.1 µM
CC50 at 168 h [2]: 60 µM
CC50 at 168 h [3]: > 20 µM
IC50 [4]: 5.4 µM
IC50 (Human betaherpesvirus 5): > 50 µM
IC50 (Human alphaherpesvirus 3): > 300 µM
CC50 at 168 h [5]: > 20 µM
IC50 (Human alphaherpesvirus 2): > 300 µM
CC50 at 168 h [6]: > 20 µM
CC50 [7]: > 300 µM
IC50 (Human gammaherpesvirus 8): > 20 µM

Nc1nc(OCC(F)(F)F)c2ncn(/C=C3/CC3(CO)CO)c2n1
IC50 (Human alphaherpesvirus 1): > 300 µM
IC50 [1]: > 20 µM
IC50 (Human gammaherpesvirus 4): 1.4 µM
CC50 at 168 h [2]: > 20 µM
CC50 at 168 h [3]: > 20 µM
IC50 [4]: 8.9 µM
IC50 (Human betaherpesvirus 5): 5.6 µM
IC50 (Human alphaherpesvirus 3): > 300 µM
CC50 at 168 h [5]: > 20 µM
IC50 (Human alphaherpesvirus 2): > 300 µM
CC50 at 168 h [6]: > 20 µM
CC50 [7]: > 300 µM
IC50 (Human gammaherpesvirus 8): 19 µM

Nc1nc(OCc2ccccc2)c2ncn(/C=C3/CC3(CO)CO)c2n1
IC50 (Human alphaherpesvirus 1): > 300 µM
IC50 [1]: > 20 µM
IC50 (Human gammaherpesvirus 4): > 20 µM
CC50 at 168 h [2]: > 20 µM
CC50 at 168 h [3]: > 20 µM
IC50 [4]: > 20 µM
IC50 (Human betaherpesvirus 5): 45 µM
IC50 (Human alphaherpesvirus 3): 53 µM
CC50 at 168 h [5]: > 20 µM
IC50 (Human alphaherpesvirus 2): > 300 µM
CC50 at 168 h [6]: > 20 µM
CC50 [7]: > 300 µM
IC50 (Human gammaherpesvirus 8): > 20 µM

Nc1nc(SC2CCCC2)c2ncn(/C=C3/CC3(CO)CO)c2n1
IC50 (Human alphaherpesvirus 1): > 300 µM
IC50 [1]: 35 µM
IC50 (Human gammaherpesvirus 4): 0.9 µM
CC50 at 168 h [2]: 91 µM
CC50 at 168 h [3]: > 20 µM
IC50 [4]: 9.9 µM
IC50 (Human betaherpesvirus 5): > 50 µM
IC50 (Human alphaherpesvirus 3): > 300 µM
CC50 at 168 h [5]: > 20 µM
IC50 (Human alphaherpesvirus 2): > 300 µM
CC50 at 168 h [6]: > 20 µM
CC50 [7]: > 300 µM
IC50 (Human gammaherpesvirus 8): > 20 µM

COCCOc1nc(N)nc2c1ncn2/C=C1/CC1(CO)CO
IC50 (Human alphaherpesvirus 1): > 300 µM
IC50 [1]: > 20 µM
IC50 (Human gammaherpesvirus 4): 20 µM
CC50 at 168 h [2]: > 20 µM
CC50 at 168 h [3]: > 20 µM
IC50 [4]: > 20 µM
IC50 (Human betaherpesvirus 5): 17 µM
IC50 (Human alphaherpesvirus 3): 13.9 µM
CC50 at 168 h [5]: > 20 µM
IC50 (Human alphaherpesvirus 2): > 300 µM
CC50 at 168 h [6]: > 20 µM
CC50 [7]: > 300 µM
IC50 (Human gammaherpesvirus 8): > 20 µM

CCCCCCCCSc1nc(N)nc2c1ncn2/C=C1/CC1(CO)CO
IC50 (Human alphaherpesvirus 1): > 300 µM
IC50 [1]: > 20 µM
IC50 (Human gammaherpesvirus 4): > 20 µM
CC50 at 168 h [2]: 60 µM
CC50 at 168 h [3]: > 20 µM
IC50 [4]: 11 µM
IC50 (Human betaherpesvirus 5): 20 µM
IC50 (Human alphaherpesvirus 3): > 60 µM
CC50 at 168 h [5]: > 20 µM
IC50 (Human alphaherpesvirus 2): > 300 µM
CC50 at 168 h [6]: > 20 µM
CC50 [7]: > 300 µM
IC50 (Human gammaherpesvirus 8): > 20 µM

CCCOc1nc(N)nc2c1ncn2/C=C1/CC1(CO)CO
IC50 (Human alphaherpesvirus 1): > 300 µM
IC50 [1]: 18 µM
IC50 (Human gammaherpesvirus 4): 8.9 µM
CC50 at 168 h [2]: > 20 µM
CC50 at 168 h [3]: > 20 µM
IC50 [4]: 6.6 µM
IC50 (Human betaherpesvirus 5): 1.1 µM
IC50 (Human alphaherpesvirus 3): 2.9 µM
CC50 at 168 h [5]: > 20 µM
IC50 (Human alphaherpesvirus 2): > 300 µM
CC50 at 168 h [6]: > 20 µM
CC50 [7]: > 300 µM
IC50 (Human gammaherpesvirus 8): 16 µM

Nc1nc(NC2CC2)c2ncn(/C=C3/CC3(CO)CO)c2n1
IC50 (Human alphaherpesvirus 1): > 60 µM
IC50 [1]: > 20 µM
IC50 (Human gammaherpesvirus 4): > 20 µM
CC50 at 168 h [2]: > 20 µM
CC50 at 168 h [3]: 71.5 µM
IC50 [4]: > 20 µM
IC50 (Human betaherpesvirus 5): 24 µM
IC50 (Human alphaherpesvirus 3): > 60 µM
CC50 at 168 h [5]: > 20 µM
IC50 (Human alphaherpesvirus 2): > 60 µM
CC50 at 168 h [6]: > 20 µM
CC50 [7]: > 300 µM
IC50 (Human gammaherpesvirus 8): 71 µM

CCCCCCCCOc1nc(N)nc2c1ncn2/C=C1/CC1(CO)CO
IC50 (Human alphaherpesvirus 1): > 300 µM
IC50 [1]: > 20 µM
IC50 (Human gammaherpesvirus 4): 13 µM
CC50 at 168 h [2]: > 20 µM
CC50 at 168 h [3]: > 20 µM
IC50 [4]: 11.5 µM
IC50 (Human betaherpesvirus 5): 29 µM
IC50 (Human alphaherpesvirus 3): > 100 µM
CC50 at 168 h [5]: > 20 µM
IC50 (Human alphaherpesvirus 2): > 300 µM
CC50 at 168 h [6]: > 20 µM
CC50 [7]: > 300 µM
IC50 (Human gammaherpesvirus 8): > 20 µM

CCCCCOc1nc(N)nc2c1ncn2/C=C1/CC1(CO)CO
IC50 (Human alphaherpesvirus 1): > 300 µM
IC50 [1]: > 20 µM
IC50 (Human gammaherpesvirus 4): 0.5 µM
CC50 at 168 h [2]: > 20 µM
CC50 at 168 h [3]: > 20 µM
IC50 [4]: > 20 µM
IC50 (Human betaherpesvirus 5): 0.5 µM
IC50 (Human alphaherpesvirus 3): > 60 µM
CC50 at 168 h [5]: > 20 µM
IC50 (Human alphaherpesvirus 2): > 300 µM
CC50 at 168 h [6]: > 20 µM
CC50 [7]: 259 µM
IC50 (Human gammaherpesvirus 8): > 20 µM

CCOc1nc(N)nc2c1ncn2/C=C1/CC1(CO)CO
IC50 (Human alphaherpesvirus 1): > 300 µM
IC50 [1]: > 20 µM
IC50 (Human gammaherpesvirus 4): 11.9 µM
CC50 at 168 h [2]: > 20 µM
CC50 at 168 h [3]: > 20 µM
IC50 [4]: 11.2 µM
IC50 (Human betaherpesvirus 5): 1.6 µM
IC50 (Human alphaherpesvirus 3): > 100 µM
CC50 at 168 h [5]: > 20 µM
IC50 (Human alphaherpesvirus 2): > 300 µM
CC50 at 168 h [6]: > 20 µM
CC50 [7]: > 300 µM
IC50 (Human gammaherpesvirus 8): > 20 µM
